# Measured values from ChEMBL document CHEMBL4196032, “Conformational mimetics of the α-methyl chalcone TUB091 binding tubulin: Design, synthesis and antiproliferative activity” (Eur J Med Chem, 2018).
# Activity calls are given as the source filed them. The calls are words filed in the database; no cut-off is given here.
# Columns and labels:
# HMEC-1 [1] = experiment: Antiproliferative activity against human HMEC1 cells; format: cell-based
# In short: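 HMEC-1 microvascular endothelial cells plated at 20,000 cells/well in 48-well plates. 5-fold dilutions added after 24 h, then 4 days of growth. Cells trypsinized and counted by Coulter counter. IC50 is the concentration halving proliferation.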
# Bos taurus [2] = species on record: Bos taurus; experiment: Inhibition of calf brain tubulin polymerization at 30 uM measured for 6000 secs by spectrophotometric method
# In short: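 Calf brain tubulin, gel-filtered into GAB buffer (10 mM sodium phosphate, 1 mM EGTA, 25% glycerol, 0.1 mM GTP, pH 7.0) at 25 µM, degassed; compound at 30 µM. Assembly at 37 °C followed by absorbance at 350 nm up to 6000 s; DMSO and podophyllotoxin controls; normalized absorbance.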
# CCRF-CEM [3] = experiment: Antiproliferative activity against human CEM cells; format: functional, cell-based
# In short: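 Suspension cells seeded at 60,000 cells/well in 96-well plates together with a range of compound concentrations. Grown 96 h, then counted by Coulter counter. IC50 taken as the concentration reducing proliferation by 50%.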
# HeLa [4] = experiment: Antiproliferative activity against human HeLa cells; format: functional, cell-based
# In short: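 Cervical carcinoma cells plated at 10,000 cells/well in 48-well plates. Varied concentrations added after 24 h, then 3 days of incubation. Cells trypsinized and Coulter-counted. IC50 is the concentration giving 50% reduction of proliferation.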
# L1210 = experiment: Antiproliferative activity against mouse L1210 cells after 96 hrs by coulter counting method; format: functional, cell-based; conditions: L1210, 96 h
# In short: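 Suspension cells (CEM, L1210) seeded at 60,000 cells/well together with graded compound concentrations; grown 96 h, then counted by Coulter counter. IC50 = concentration reducing cell proliferation by 50%.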
# CCRF-CEM [5] = experiment: Antiproliferative activity against human CEM cells after 96 hrs by coulter counting method; format: functional, cell-based
# In short: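 Suspension cells (CEM, L1210) seeded at 60,000 cells/well together with graded compound concentrations; grown 96 h, then counted by Coulter counter.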
# HMEC-1 [6] = experiment: Antiproliferative activity against human HMEC1 cells after 4 days by coulter counting method; format: cell-based; conditions: HMEC-1, 96 h
# In short: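 HMEC-1 seeded at 20,000 cells/well; 5-fold compound dilutions added after 24 h; 4 days proliferation, trypsinized, Coulter counted.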
# Bos taurus [7] = species on record: Bos taurus; experiment: Inhibition of R-PT binding to calf brain tubulin after 30 mins by fluorescence assay
# In short: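 Competition assay: 0.2 µM R-PT premixed with 0.2 µM calf brain tubulin in GAB buffer, ligand at 0–70 µM; 30 min at 25 °C, fluorescence read at 456 nm (ex 374 nm). Binding constants derived from competition data; racemates tested.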
# Tubulin (Homo sapiens) = Tubulin (Homo sapiens) (UniProt P68371+Q9H4B7+P0DPH7+P68366+Q13509+Q71U36+P04350+Q3ZCM7+P07437+P68363+Q9BQE3+Q6PEY2+Q13885+Q9BVA1+Q9BUF5); experiment: Inhibition of tubulin polymerization in human HeLa cells assessed as reduction in mitotic spindle formation by measuring aberrant multipolar spindle formation at 0.1 to 0.3 uM after 24 hrs by Hoechst 33342 staining based immunofluorescence microscopic method; format: cell-based
# In short: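 HeLa seeded overnight on poly-L-lysine-coated slides, treated 24 h with compound or 0.1% DMSO. Fixed, permeabilized, stained with anti-β-tubulin (2 µg/ml) then Alexa Fluor 555 anti-mouse (4 µg/ml); nuclei with Hoechst 33342 (2 µg/ml); spindles imaged by fluorescence microscopy.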
# HeLa [8] = experiment: Antiproliferative activity against human HeLa cells after 3 days by coulter counting method; format: functional, cell-based; conditions: 72 h
# In short: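 HeLa seeded at 10,000 cells/well; various compound concentrations added 24 h later; after 3 days incubation cells trypsinized and counted by Coulter counter.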
# HeLa [9] = experiment: Cell cycle arrest in human HeLa cells assessed as accumulation at G2/M phase at 0.1 uM after 24 hrs by propidium iodide staining based flow cytometry; format: functional
# In short: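 HeLa in DMEM + 10% FBS, 125,000 cells/well; compound added after 24 h for 24 h. DNA stained with propidium iodide kit, analysed by flow cytometry within 3 h; debris/clumps gated out; sub-G1, G1, S, G2/M percentages from region markers.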
compound,measurement,setting,value
COc1ccc(/C=C(\C)C(=O)c2cc(OC)c3c(c2)OCO3)cc1N,IC50,HMEC-1 [1],0.0023 µM
same,inhibition,Bos taurus [2],Active
same,IC50,CCRF-CEM [3],0.001 µM
same,IC50,HeLa [4],0.0039 µM
same,IC50,L1210,0.001 µM
COc1cc([C@@H]2c3cc4c(cc3[C@H](O)[C@H]3COC(=O)[C@H]23)OCO4)cc(OC)c1OC,inhibition,Bos taurus [2],Active
COc1ccc2c(c1N)CCC(C(=O)c1ccc(OC)c(OC)c1OC)C2 (racemic),IC50,CCRF-CEM [5],0.022 µM
same,inhibition,Bos taurus [2],Active
same,IC50,HMEC-1 [6],0.047 µM
same,IC50,L1210,0.027 µM
same,Kb,Bos taurus [7],2.4 ×10⁶ /M
same,inhibition,Tubulin (Homo sapiens),Active
same,IC50,HeLa [8],0.03 µM
same,Activity,HeLa [9],Active
COc1ccc(C(=O)C2CCc3c(ccc(OC)c3[N+](=O)[O-])C2)c(OC)c1OC (racemic),IC50,CCRF-CEM [5],0.86 µM
same,inhibition,Bos taurus [2],Active
same,IC50,HMEC-1 [6],5.3 µM
same,IC50,L1210,4.2 µM
same,IC50,HeLa [8],0.81 µM
COc1ccc2c(c1)CCC(C(=O)c1ccc(OC)c3c1OCO3)C2 (racemic),IC50,CCRF-CEM [5],39 µM
same,IC50,HMEC-1 [6],38 µM
same,IC50,L1210,160 µM
same,IC50,HeLa [8],88 µM
COc1ccc(C(=O)C2CCc3c(ccc(OC)c3N)C2)cc1OC (racemic),IC50,CCRF-CEM [5],6.3 µM
same,IC50,HMEC-1 [6],122 µM
same,IC50,L1210,52 µM
same,IC50,HeLa [8],23 µM
COc1ccc2c(c1)CCC(C(=O)c1ccc(OC)c(OC)c1)C2 (racemic),IC50,CCRF-CEM [5],221 µM
same,inhibition,Bos taurus [2],inactive
same,IC50,HMEC-1 [6],> 250 µM
same,IC50,L1210,> 250 µM
same,IC50,HeLa [8],> 250 µM
COc1ccc2c(c1)CCC(C(=O)c1ccc(OC)c(OC)c1O)C2 (racemic),IC50,CCRF-CEM [5],38 µM
same,IC50,HMEC-1 [6],≥ 250 µM
same,IC50,L1210,75 µM
same,IC50,HeLa [8],40 µM
COc1cc2c(cc1N)CC(C(=O)c1ccc(OC)c(OC)c1OC)CC2 (racemic),IC50,CCRF-CEM [5],0.48 µM
same,IC50,HMEC-1 [6],1.3 µM
same,IC50,L1210,0.86 µM
same,IC50,HeLa [8],0.74 µM
COc1cc2c(cc1[N+](=O)[O-])CC(C(=O)c1ccc(OC)c(OC)c1OC)CC2 (racemic),IC50,CCRF-CEM [5],> 250 µM
same,IC50,HMEC-1 [6],199 µM
same,IC50,L1210,> 250 µM
same,IC50,HeLa [8],> 250 µM
COc1ccc2c(c1)CCC(C(=O)c1ccc(OC)c(OC)c1OC)C2 (racemic),IC50,CCRF-CEM [5],0.17 µM
same,inhibition,Bos taurus [2],Active
same,IC50,HMEC-1 [6],1.2 µM
same,IC50,L1210,0.24 µM
same,IC50,HeLa [8],0.4 µM
COc1ccc(/C=C\c2cc(OC)c(OC)c(OC)c2)cc1OP(=O)(O)O [FOSBRETABULIN DISODIUM],IC50,CCRF-CEM [5],0.011 µM
same,IC50,HMEC-1 [6],0.0029 µM
same,IC50,L1210,0.0021 µM
same,IC50,HeLa [8],0.013 µM
